Results: ChEMBL document CHEMBL4616694, “Selective Covalent Targeting of Mutated EGFR(T790M) with Chlorofluoroacetamide-Pyrimidines” (ACS Med Chem Lett, 2020)
Each block holds one compound with its values, some of them ahead of it. Activity calls are given as the source filed them. No cut-off for these calls is given here.

Tests used:
NCI-H1975 = test: Antiproliferative activity against human NCI-H1975 cells harboring EGFR L858R/T790M mutant assessed as reduction in cell viability measured after 72 hrs by WST assay; assay type: functional, cell-based; conditions: NCI-H1975, 72 h
[1] = Selectivity index, ratio of IC50 for human NCI-H292 cells expressing wild type EGFR assessed as reduction in cell viability measured after 72 hrs by MTT assay to IC50 for human NCI-H1975 cells harboring EGFR L858R/T790M mutant assessed as reduction in cell viability measured after 72 hrs by MTT assay; assay type: functional
NCI-H292 = test: Antiproliferative activity against human NCI-H292 cells expressing wild type EGFR assessed as reduction in cell viability measured after 72 hrs by WST assay; assay type: functional, cell-based; conditions: NCI-H292, 72 h
[2] = Half life of compound in phosphate buffer at pH 7.4 and 37 degree C under neutral aqueous condition in presence of excess glutathione; assay type: physicochemical; conditions: phosphate buffer with excess glutathione
Method in brief: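 Compound was incubated with excess glutathione under neutral aqueous conditions (pH 7.4, 37 °C), and half-reaction time was determined from the time course.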

[3] = system: Epidermal growth factor receptor (Homo sapiens), P00533 [L858R,T790M]; test: (§1) Competitive binding affinity to EGFR L858R/T790M mutant in human H1975 cells assessed as fluorescent band formation at 5 uM pretreated with compound followed by subsequent addition of copper-catalyzed azide-alkyne cyclo with rhodamine azide measured after 1 hr in presence of osimertinib by in-gel fluorescence assay; assay type: cell-based
Method in brief: (§2)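 H1975 cells were incubated with the alkyne CFA probe for 1 h at 37 °C. Labeled proteins were clicked to rhodamine-azide by CuAAC and resolved by in-gel fluorescence, with EGFR taken as the 175 kDa band. For competition, excess osimertinib was present. Labeling was also run across probe concentrations, including 1–10 µM.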

[4] = system: Epidermal growth factor receptor (Homo sapiens), P00533 [L858R,T790M]; test: (§3) Binding affinity to recombinant human EGFR L858R/T790M mutant kinase domain assessed as stability of compound-protein adduct at 2 uM pretreated with compound followed by subsequent addition of copper-catalyzed azide-alkyne cyclo with rhodamine azide measured after 24 hrs by coomassie brilliant blue staining based in-gel fluorescence assay
[5] = system: Epidermal growth factor receptor (Homo sapiens), P00533 [L858R,T790M]; test: as §1, with “L858R/T790M” for “L858R/T790M mutant”, “formation by measuring molecular weight” for “formation”, “hr” for “hr in presence of osimertinib”; assay type: cell-based; method in brief: as §2
[6] = target: Epidermal growth factor receptor (Homo sapiens) (UniProt P00533); test: Competitive binding affinity to EGFR in human H1975 cells assessed as protein labeling pretreated with compound followed by subsequent addition of copper-catalyzed azide-alkyne cyclo with rhodamine azide measured after 1 hr by in-gel fluorescence assay; assay type: cell-based; method in brief: as §2
[7] = target: Epidermal growth factor receptor (Homo sapiens) (UniProt P00533); test: Competitive binding affinity to EGFR in human H1975 cells assessed as protein labeling at 1 uM pretreated with compound followed by subsequent addition of copper-catalyzed azide-alkyne cyclo with rhodamine azide by in-gel fluorescence assay; assay type: cell-based; conditions: TDE = time-dependent effect
Method in brief: (§4)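 H1975 cells were labeled over time with 1 µM alkyne probe, with incubations extending to 10 h. Labeled proteins were conjugated to rhodamine-azide by copper-catalyzed azide-alkyne cycloaddition and read by in-gel fluorescence.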

[8] = target: Epidermal growth factor receptor (Homo sapiens) (UniProt P00533); test: Competitive binding affinity to EGFR in human H1975 cells assessed as protein labeling at 1 uM pretreated with compound followed by subsequent addition of copper-catalyzed azide-alkyne cyclo with rhodamine azide incubated for 10 hrs by in-gel fluorescence assay; assay type: cell-based; method in brief: as §4
[9] = target: Epidermal growth factor receptor (Homo sapiens) (UniProt P00533); test: Competitive binding affinity to wild type EGFR expressed in human H292 cells assessed as protein labeling pretreated with compound followed by subsequent addition of copper-catalyzed azide-alkyne cyclo with rhodamine azide incubated for 2 hrs by in-gel fluorescence assay; assay type: cell-based
[10] = target: Epidermal growth factor receptor (Homo sapiens) (UniProt P00533); test: Competitive binding affinity to wild type EGFR expressed in human H292 cells assessed as protein labeling at 1 uM pretreated with compound followed by subsequent addition of copper-catalyzed azide-alkyne cyclo with rhodamine azide by in-gel fluorescence assay; assay type: cell-based; conditions: TDE = time-dependent effect
[11] = target: Epidermal growth factor receptor (Homo sapiens) (UniProt P00533); test: Competitive binding affinity to wild type EGFR expressed in human HEK293 cells assessed as protein labeling pretreated with compound followed by subsequent addition of copper-catalyzed azide-alkyne cyclo with rhodamine azide incubated for 2 hrs by in-gel fluorescence assay; assay type: cell-based
[12] = target: Epidermal growth factor receptor (Homo sapiens) (UniProt P00533); test: Competitive binding affinity to wild type EGFR expressed in human HEK293 cells assessed as protein labeling at 1 uM pretreated with compound followed by subsequent addition of copper-catalyzed azide-alkyne cyclo with rhodamine azide by in-gel fluorescence assay; assay type: cell-based; conditions: TDE = time-dependent effect
[13] = target: Epidermal growth factor receptor (Homo sapiens) (UniProt P00533); test: Competitive binding affinity to wild type EGFR expressed in human H292 cells assessed as SILAC ratio at 5 uM measured after 2 hrs by MS analysis; assay type: cell-based
[14] = target: Epidermal growth factor receptor (Homo sapiens) (UniProt P00533); test: Binding affinity to wild type EGFR expressed in human H292 cells assessed as protein labeling at 1 uM measured after 1 hr by pull down based Western blot analysis
[15] = system: Epidermal growth factor receptor (Homo sapiens), P00533 [L858R,T790M]; test: Binding affinity to EGFR L858R/T790M mutant expressed in human H1975 cells assessed as protein labeling at 1 uM measured after 1 hr by pull down based Western blot analysis
[16] = system: Epidermal growth factor receptor (Homo sapiens), P00533 [L858R,T790M]; test: as §3, with “rapid covalent modification” for “stability of compound-protein adduct”, “72” for “24”
[17] = system: Epidermal growth factor receptor (Homo sapiens), P00533 [L858R,T790M]; test: Competitive binding affinity to EGFR L858R/T790M mutant expressed in human H1975 cells assessed as SILAC ratio at 5 uM measured after 2 hrs by MS analysis; assay type: cell-based
Method in brief: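 SILAC mass spectrometry in isotopically labeled H1975 cells treated with the probe at 5 µM for 2 h at 37 °C, followed by streptavidin enrichment. Reported values are log2 median SILAC ratios (probe/DMSO or probe/probe) from triplicate MS analyses of a single enriched sample.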

Homo sapiens = species on record: Homo sapiens; test: Selectivity index, ratio of IC50 for wild type EGFR (unknown origin) to IC50 for human EGFR L858R/T790M mutant expressed in baculovirus infected insect cells
[18] = system: Epidermal growth factor receptor (Homo sapiens), P00533 [L858R,T790M]; test: Inhibition of EGFR L858R/T790M mutant in human H1975 cells assessed as reduction in autophosphorylation at Y1068 residue at 10 nM by Western blot analysis; assay type: cell-based
Method in brief: (§5)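 H1975 cells were treated at 10 nM, and EGFR Y1068 autophosphorylation was assessed by western blot. For irreversibility, compound was washed out of the culture medium and phospho-EGFR was examined for at least 8 h afterwards.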

[19] = system: Epidermal growth factor receptor (Homo sapiens), P00533 [L858R,T790M]; test: Irreversible inhibition of EGFR L858R/T790M mutant in human H1975 cells assessed as reduction in autophosphorylation at Y1068 residue at 10 nM measured after 8 hrs post compound washout by Western blot analysis; assay type: cell-based; method in brief: as §5
[20] = Cmax in BALB/c mouse at 25 mg/kg, po administered as single dose measured at 2 hrs; assay type: ADME, organism-based; set-up: dose 25 mg/kg, route oral; conditions: in vivo
Method in brief: (§6)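 Mice received a single oral dose of 25 mg/kg. Plasma compound levels were followed over time, giving peak concentration with its time and mean residence time.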

[21] = Mean residence time in BALB/c mouse at 25 mg/kg, po administered as single dose measured at 2 hrs; assay type: ADME, organism-based; conditions: in vivo; method in brief: as §6
[22] = system: Epidermal growth factor receptor (Homo sapiens), P00533 [L858R,T790M]; test: Binding affinity to recombinant human EGFR L858R/T790M mutant kinase domain expressed in baculovirus infected insect cells assessed as covalent bond formation between protein Cys797 residue-compound by LC-MS/MS analysis
[23] = system: Epidermal growth factor receptor (Homo sapiens), P00533 [L858R,T790M]; test: as §3, with “fluorescent band formation” for “stability of compound-protein adduct”, “72” for “24”
[24] = system: Epidermal growth factor receptor (Homo sapiens), P00533 [L858R,T790M]; test: as §3, with “as” for “as stability of”, “adduct formation” for “adduct”, “72” for “24”

IC50 (NCI-H1975): 31 nM | IC50 (NCI-H292): 710 nM
SMILES: COc1cc(N(C)CCN(C)C)c(NC(=O)[C@H](C)NC(=O)C(F)Cl)cc1Nc1ncc(Cl)c(-c2c[nH]c3ccccc23)n1 (some centres undefined)
Ratio IC50 [1]: 22.9

IC50 (NCI-H1975): 50 nM
SMILES: COc1cc(N(C)CCN(C)C)c(NC(=O)C(F)Cl)cc1Nc1ncc(Cl)c(-c2c[nH]c3ccccc23)n1 (centres undefined)

half-life [2]: 11.2 h
SMILES: CNC(=O)[C@H](CSC(F)C(=O)N[C@@H](C)C(=O)Nc1cc(Nc2ncc(C(F)(F)F)c(-c3c[nH]c4ccccc34)n2)c(OC)cc1N(C)CCN(C)C)NC(C)=O (some centres undefined)

IC50 (NCI-H1975): 56 nM
SMILES: COc1cc(N(C)CCN(C)C)c(NC(=O)[C@@H]2CCCN2C(=O)C(F)Cl)cc1Nc1ncc(Cl)c(-c2c[nH]c3ccccc23)n1 (some centres undefined)

IC50 (NCI-H1975): 52 nM
SMILES: COc1cc(N(C)CCN(C)C)c(NC(=O)[C@H](CC(C)C)NC(=O)C(F)Cl)cc1Nc1ncc(Cl)c(-c2c[nH]c3ccccc23)n1 (some centres undefined)

IC50 (NCI-H1975): 460 nM | IC50 (NCI-H292): 3590 nM
SMILES: COc1cc(N(C)CCN(C)C)c(NC(=O)[C@H](C)NC(C)=O)cc1Nc1ncc(C(F)(F)F)c(-c2c[nH]c3ccccc23)n1
Ratio IC50 [1]: 7.8

Activity [3]: inactive | IC50 (NCI-H1975): 51 nM | Activity [4]: Active | Activity [5]: 175 kDa | Activity [6]: Dose-dependent effect | Activity [7]: Tde | Activity [8]: Active | Activity [9]: Dose-dependent effect | Activity [10]: Tde | Activity [11]: Dose-dependent effect | Activity [12]: Tde | log(ratio) [13]: 3.2 | Activity [14]: Active | Activity [15]: Active
SMILES: C#CCCN(C)CCN(C)c1cc(OC)c(Nc2ncc(C(F)(F)F)c(-c3c[nH]c4ccccc34)n2)cc1NC(=O)[C@H](C)NC(=O)C(F)Cl (some centres undefined)

IC50 (NCI-H1975): 150 nM
SMILES: COc1cc(N(C)CCN(C)C)c(NC(=O)[C@@H]2C[C@@H](O)CN2C(=O)C(F)Cl)cc1Nc1ncc(Cl)c(-c2c[nH]c3ccccc23)n1 (some centres undefined)

SMILES: COc1cc(N(C)CCN(C)C)c(NC(=O)C(F)Cl)cc1Nc1ncc(C(F)(F)F)c(-c2c[nH]c3ccccc23)n1 (centres undefined)
IC50 (NCI-H1975): 33 nM | Ratio IC50 [1]: 17.3 | IC50 (NCI-H292): 570 nM

IC50 (NCI-H1975): 320 nM
SMILES: COc1cc(N(C)CCN(C)C)c(NC(=O)[C@H](CO)NC(=O)C(F)Cl)cc1Nc1ncc(Cl)c(-c2c[nH]c3ccccc23)n1 (some centres undefined)

IC50 (NCI-H1975): 380 nM
SMILES: COc1cc(N(C)CCN(C)C)c(NC(=O)[C@@H]2CCN2C(=O)C(F)Cl)cc1Nc1ncc(Cl)c(-c2c[nH]c3ccccc23)n1 (some centres undefined)

IC50 (NCI-H1975): 72 nM | Activity [16]: Active | Activity [6]: Dose-dependent effect | Activity [7]: Tde | log(ratio) [17]: -0.059 | Activity [14]: Active | Activity [15]: Active
SMILES: C#CCCN(C)CCN(C)c1cc(OC)c(Nc2nccc(-c3cn(C)c4ccccc34)n2)cc1NC(=O)C=C

SMILES: C=CC(=O)Nc1cc(Nc2nccc(-c3cn(C)c4ccccc34)n2)c(OC)cc1N(C)CCN(C)C [OSIMERTINIB]
IC50 (NCI-H1975): […] | Ratio IC50 [1]: […] | IC50 (NCI-H292): 220 nM

IC50 (NCI-H1975): 440 nM
SMILES: COc1cc(N(C)CCN(C)C)c(NC(=O)[C@@H](C)NC(=O)C(F)Cl)cc1Nc1ncc(Cl)c(-c2c[nH]c3ccccc23)n1 (some centres undefined)

IC50 (NCI-H1975): 130 nM
SMILES: COc1cc(N(C)CCN(C)C)c(NC(=O)CNC(=O)C(F)Cl)cc1Nc1ncc(Cl)c(-c2c[nH]c3ccccc23)n1 (centres undefined)

SMILES: COc1cc(N(C)CCN(C)C)c(NC(=O)[C@H](C)NC(=O)C(F)Cl)cc1Nc1ncc(C(F)(F)F)c(-c2c[nH]c3ccccc23)n1 (some centres undefined)
Ratio IC50 (Homo sapiens): 44.7 | IC50 (NCI-H1975): 15 nM | Ratio IC50 [1]: 91.3 | IC50 (NCI-H292): 1370 nM | inhibition [18]: Active | inhibition [19]: Active | Cmax [20]: 510 nM | MRT [21]: 8.9 h | Activity [22]: Active | Activity [23]: Active | half-life [2]: 49.4 h | Activity [24]: Active
